Results published in ChEMBL document CHEMBL1137076, “New arylpiperazine 5-HT(1A) receptor ligands containing the pyrimido[2,1-f]purine fragment: synthesis, in vitro, and in vivo pharmacological evaluation” (J Med Chem, 2004).
Where “and” joins values, the source holds several entries; their conditions need not be identical. Equal values may be shown once.

Columns and labels:
D(2) dopamine receptor = D(2) dopamine receptor (Rattus norvegicus, UniProt P61169); test: Ability to bind to Dopamine receptor D2 in vitro in rat sriatal membranes using [3H]spiperone radioligand; assay type: cell membranes
Chain of D(2) dopamine receptor (P61169 whole entry): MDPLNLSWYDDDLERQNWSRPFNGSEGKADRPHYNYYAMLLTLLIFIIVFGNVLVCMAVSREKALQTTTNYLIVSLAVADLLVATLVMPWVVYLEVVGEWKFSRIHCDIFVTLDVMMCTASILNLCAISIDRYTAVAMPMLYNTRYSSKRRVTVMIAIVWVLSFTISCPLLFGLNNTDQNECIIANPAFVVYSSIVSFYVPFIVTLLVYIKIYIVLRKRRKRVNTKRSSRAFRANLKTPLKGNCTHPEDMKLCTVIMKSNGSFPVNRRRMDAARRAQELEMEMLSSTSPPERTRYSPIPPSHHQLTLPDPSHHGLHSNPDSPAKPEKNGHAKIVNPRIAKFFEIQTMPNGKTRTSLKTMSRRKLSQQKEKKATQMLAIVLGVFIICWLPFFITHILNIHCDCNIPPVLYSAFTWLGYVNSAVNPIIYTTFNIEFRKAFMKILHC
Summary of the method: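 Rat striatal membranes with [3H]spiperone; ketanserin 50 nM in buffer to block 5-HT2A binding; nonspecific binding with (±)-butaclamol 5 μM; 50 mM potassium phosphate pH 7.4; 37 °C, 30 min; vacuum filtration onto glass fiber, scintillation counting. Ki via Cheng-Prusoff from ≥3 experiments, 10 concentrations in triplicate.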

[1] = target: 5-hydroxytryptamine receptor 1A (Rattus norvegicus) (UniProt P19327); test: Ability inhibit symptoms induced by 8-OH-DPAT was regarded as postsynaptic 5-HT1A receptor antagonistic activity; Antagonist; details: filed as antagonist
[2] = target: T1, Adrenergic receptor alpha-1 (Rattus norvegicus, UniProt P15823+P23944+P43140); test: Ability to bind to alpha-1 adrenergic receptor in vitro in cortex of the rat brain using [3H]prazosin radioligand; assay type: tissue-based
T1 sequence (P15823 whole entry): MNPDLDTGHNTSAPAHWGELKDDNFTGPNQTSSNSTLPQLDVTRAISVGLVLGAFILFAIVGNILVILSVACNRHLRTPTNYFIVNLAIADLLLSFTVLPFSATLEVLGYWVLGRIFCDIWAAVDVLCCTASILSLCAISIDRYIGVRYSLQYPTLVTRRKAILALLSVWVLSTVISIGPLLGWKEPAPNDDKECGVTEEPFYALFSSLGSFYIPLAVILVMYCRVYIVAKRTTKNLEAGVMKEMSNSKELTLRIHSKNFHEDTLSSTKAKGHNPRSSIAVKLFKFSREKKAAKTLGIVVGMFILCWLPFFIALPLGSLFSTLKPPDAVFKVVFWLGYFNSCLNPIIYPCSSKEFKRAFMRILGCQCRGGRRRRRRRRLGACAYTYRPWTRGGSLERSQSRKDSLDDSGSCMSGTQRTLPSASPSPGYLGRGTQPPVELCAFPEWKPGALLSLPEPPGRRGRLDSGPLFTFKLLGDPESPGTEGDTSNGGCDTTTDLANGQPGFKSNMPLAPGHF
T1 sequence (P23944 whole entry): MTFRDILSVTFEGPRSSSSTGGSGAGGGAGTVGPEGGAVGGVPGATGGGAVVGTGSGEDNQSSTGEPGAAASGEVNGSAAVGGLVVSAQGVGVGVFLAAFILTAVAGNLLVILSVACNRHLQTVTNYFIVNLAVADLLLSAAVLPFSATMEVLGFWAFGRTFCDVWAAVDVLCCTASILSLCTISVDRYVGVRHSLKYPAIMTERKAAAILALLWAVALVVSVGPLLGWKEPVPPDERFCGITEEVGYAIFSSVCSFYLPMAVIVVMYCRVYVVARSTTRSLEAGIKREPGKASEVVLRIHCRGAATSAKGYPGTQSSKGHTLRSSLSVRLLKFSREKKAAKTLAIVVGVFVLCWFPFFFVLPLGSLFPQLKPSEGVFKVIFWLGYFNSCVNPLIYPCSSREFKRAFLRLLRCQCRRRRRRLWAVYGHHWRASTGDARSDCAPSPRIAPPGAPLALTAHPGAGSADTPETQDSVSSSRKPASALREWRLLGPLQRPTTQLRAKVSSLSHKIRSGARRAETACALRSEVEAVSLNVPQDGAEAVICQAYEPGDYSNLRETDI
T1 sequence (P43140 whole entry): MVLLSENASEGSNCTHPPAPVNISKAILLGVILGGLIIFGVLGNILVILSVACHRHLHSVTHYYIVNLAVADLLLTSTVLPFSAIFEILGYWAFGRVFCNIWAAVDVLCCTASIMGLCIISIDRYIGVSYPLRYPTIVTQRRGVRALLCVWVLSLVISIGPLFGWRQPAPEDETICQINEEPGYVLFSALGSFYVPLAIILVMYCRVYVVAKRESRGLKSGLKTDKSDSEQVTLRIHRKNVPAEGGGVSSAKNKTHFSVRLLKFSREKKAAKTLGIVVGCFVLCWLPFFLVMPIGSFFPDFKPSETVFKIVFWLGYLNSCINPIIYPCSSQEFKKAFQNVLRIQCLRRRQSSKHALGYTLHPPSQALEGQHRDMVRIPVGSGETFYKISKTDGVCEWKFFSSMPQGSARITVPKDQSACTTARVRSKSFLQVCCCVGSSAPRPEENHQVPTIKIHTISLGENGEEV
Summary of the method: (§1)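 Competition binding in rat brain tissue: hippocampus with [3H]-8-OH-DPAT (5-HT1A); cortex with [3H]-ketanserin (5-HT2A) or [3H]-prazosin (α1). Ki from at least three experiments using 10–14 concentrations (10⁻¹⁰–10⁻⁵ M), each in triplicate.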

[3] = target: 5-hydroxytryptamine receptor 2A (Rattus norvegicus, UniProt P14842); test: Ability to bind to central serotonin 5-hydroxytryptamine 2A receptor in vitro in cortex of the rat brain using [3H]ketanserin radioligand; assay type: tissue-based; summary of the method: as §1
Chain of 5-hydroxytryptamine receptor 2A (P14842 whole entry): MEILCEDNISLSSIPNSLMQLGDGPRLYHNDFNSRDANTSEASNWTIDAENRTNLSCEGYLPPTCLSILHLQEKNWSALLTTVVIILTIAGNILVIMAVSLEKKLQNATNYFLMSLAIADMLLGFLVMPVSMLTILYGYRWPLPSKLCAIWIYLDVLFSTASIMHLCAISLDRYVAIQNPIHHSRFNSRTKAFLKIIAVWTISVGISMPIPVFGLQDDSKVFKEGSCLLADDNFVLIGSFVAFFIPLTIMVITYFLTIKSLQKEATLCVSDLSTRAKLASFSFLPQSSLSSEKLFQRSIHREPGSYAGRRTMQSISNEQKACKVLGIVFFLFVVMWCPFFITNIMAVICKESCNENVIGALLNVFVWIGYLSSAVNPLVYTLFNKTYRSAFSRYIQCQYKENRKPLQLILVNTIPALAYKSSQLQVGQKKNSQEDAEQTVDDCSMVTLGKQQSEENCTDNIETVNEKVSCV

[4] = target: T2, 5-hydroxytryptamine receptor 1A (Mus musculus) (UniProt Q64264); test: The hypothermia produced in mice was regarded as a measure of presynaptic 5-HT1A receptor agonistic activity; Agonist; assay type: functional; details: filed as agonist
T2 sequence (whole entry): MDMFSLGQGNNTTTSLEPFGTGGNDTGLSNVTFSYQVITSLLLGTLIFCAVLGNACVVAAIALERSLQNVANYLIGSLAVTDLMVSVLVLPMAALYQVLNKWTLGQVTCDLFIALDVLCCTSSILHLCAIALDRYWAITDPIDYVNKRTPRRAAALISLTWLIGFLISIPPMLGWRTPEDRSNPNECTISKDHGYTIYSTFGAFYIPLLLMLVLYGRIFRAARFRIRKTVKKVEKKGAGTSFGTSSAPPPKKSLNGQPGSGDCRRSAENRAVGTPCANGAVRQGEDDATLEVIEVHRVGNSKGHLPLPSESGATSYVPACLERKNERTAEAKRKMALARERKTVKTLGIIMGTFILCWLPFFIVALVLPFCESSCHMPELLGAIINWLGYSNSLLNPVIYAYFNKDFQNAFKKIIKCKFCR

[5] = target: T3, 5-hydroxytryptamine receptor 1A (Rattus norvegicus, UniProt P19327); test: Ability to bind to central serotonin 5-hydroxytryptamine 1A receptor in vitro in hippocampus of the rat brain using [3H]8-OH-DPAT radioligand; assay type: tissue-based; summary of the method: as §1
T3 sequence (P19327 whole entry): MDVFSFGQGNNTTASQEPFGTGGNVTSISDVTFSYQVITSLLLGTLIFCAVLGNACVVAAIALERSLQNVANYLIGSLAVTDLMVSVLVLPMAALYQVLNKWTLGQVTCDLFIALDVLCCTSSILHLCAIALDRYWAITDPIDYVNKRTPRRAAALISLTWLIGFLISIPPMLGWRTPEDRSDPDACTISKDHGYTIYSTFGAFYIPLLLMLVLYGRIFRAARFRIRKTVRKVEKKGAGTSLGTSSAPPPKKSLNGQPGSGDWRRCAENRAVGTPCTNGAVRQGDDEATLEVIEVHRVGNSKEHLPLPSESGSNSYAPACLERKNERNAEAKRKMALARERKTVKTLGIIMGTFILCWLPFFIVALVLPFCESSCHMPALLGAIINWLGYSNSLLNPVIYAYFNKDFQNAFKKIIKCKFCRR

[6] = target: 5-hydroxytryptamine receptor 2A (Mus musculus) (UniProt P35363); test: The ability to antagonize head twitches in mice, observed after administration of (+/-)- DOI, was used to evaluate 5-HT2A receptor antagonistic property; Antagonist; assay type: functional, organism-based; details: filed as antagonist
Chain of 5-hydroxytryptamine receptor 2A (Mus musculus) (P35363 whole entry): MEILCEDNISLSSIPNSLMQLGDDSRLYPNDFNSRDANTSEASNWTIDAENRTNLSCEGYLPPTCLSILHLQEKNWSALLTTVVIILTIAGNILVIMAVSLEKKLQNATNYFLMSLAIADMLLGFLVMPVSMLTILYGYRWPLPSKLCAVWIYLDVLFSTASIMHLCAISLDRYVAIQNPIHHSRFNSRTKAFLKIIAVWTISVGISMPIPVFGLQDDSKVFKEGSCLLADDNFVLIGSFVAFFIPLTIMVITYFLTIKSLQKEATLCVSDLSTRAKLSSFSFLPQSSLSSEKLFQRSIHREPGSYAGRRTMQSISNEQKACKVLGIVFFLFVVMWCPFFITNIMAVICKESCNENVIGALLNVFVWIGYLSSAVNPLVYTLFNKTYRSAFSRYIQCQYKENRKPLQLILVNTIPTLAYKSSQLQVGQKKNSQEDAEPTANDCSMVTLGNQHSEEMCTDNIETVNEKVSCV
Summary of the method: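 Male Albino Swiss mice habituated 20 min in glass cages; compounds ip (1% Tween 80) 60 min before (±)-DOI 2.5 mg/kg; head twitches counted for 20 min after DOI. ID50 by Litchfield-Wilcoxon.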

Rattus norvegicus [7] = test: Effect of compound administered 60 min before the test in the forced swimming test in Rat (8 rats per group) at 5 mg/kg; assay type: functional
Summary of the method: (§2)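 Male Wistar rats, n=8/group; forced swim per Porsolt: 15 min pretest in cylinders with 15 cm water at 25 °C, retest 24 h later; total immobility over 5 min. Drug ip 60 min before test; imipramine in saline, test compound suspended in 1% Tween 80; Dunnett test vs vehicle.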

Rattus norvegicus [8] = test: Effect of compound administered 60 min before the test in the forced swimming test in Rat (8 rats per group) at 10 mg/kg; assay type: functional; summary of the method: as §2
Rattus norvegicus [9] = test: Effect of compound administered 60 min before the test in the forced swimming test in Rat (8 rats per group) at 20 mg/kg; assay type: functional; summary of the method: as §2
Rattus norvegicus [10] = test: Effect of Compound administered 60 min before the test in the conflict drinking test in rat (n = 8 rats/group) at 5 mg/kg; assay type: functional
Summary of the method: (§3)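 Male Wistar rats (250-300 g), compound suspended in 1% aqueous Tween 80, given ip (2 mL/kg) 60 min before test. Rats adapted 10 min to chamber, water-deprived 24 h, readapted 10 min with bottle, 30 min home-cage drinking, deprived another 24 h. After 30 s free drinking, licks punished by 0.5 mA shock; shocks accepted in 5 min counted. n=8/group; ANOVA with Dunnett test.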

Rattus norvegicus [11] = test: Effect of Compound administered 60 min before the test in the conflict drinking test in rat (n = 8 rats/group) at 2.5 mg/kg; assay type: functional; summary of the method: as §3
Mus musculus = species: Mus musculus; test: Ability to inhibit 8-OH-DPAT-induced hypothermia was taken as a measure of presynaptic antagonistic activity; Antagonist; assay type: functional, organism-based; details: filed as antagonist

## COc1ccccc1N1CCN(CCCNc2nc3nc4c(c(=O)n(C)c(=O)n4C)n3cc2Br)CC1
D(2) dopamine receptor
  Ki: 325 nM
[1]
  Functional profile: Antagonist
[2]
  Ki: 38 nM
[3]
  Ki: 880 nM
[4]
  Functional profile: Agonist
[5]
  Ki: 36 nM

## COc1ccccc1N1CCN(CCCN2CCCn3c2nc2c3c(=O)n(C)c(=O)n2C)CC1
[3]
  Ki: 562 nM
[5]
  Ki: 17.2 nM

## Cn1c(=O)c2c(nc3nc(NCCCN4CCN(c5cccc(Cl)c5)CC4)c(Br)cn32)n(C)c1=O
D(2) dopamine receptor
  Ki: 264 nM
[1]
  Functional profile: Antagonist
[2]
  Ki: 46 nM
[3]
  Ki: 85 nM
[4]
  Functional profile: Agonist
[5]
  Ki: 49 nM
[6]
  Functional profile: Antagonist

## Cn1c(=O)c2c(nc3nc(NCCCN4CCN(c5ccccc5)CC4)c(Br)cn32)n(C)c1=O
D(2) dopamine receptor
  Ki: 414 nM
[2]
  Ki: 11 nM
[3]
  Ki: 297 nM
Rattus norvegicus [7]
  Effect: 73.1%
  Immobility time: 173.9 s
[4]
  Functional profile: Agonist
Rattus norvegicus [8]
  Effect: 64.4%
  Immobility time: 153.1 s
Rattus norvegicus [9]
  Effect: 69.6%
  Immobility time: 165.6 s
[5]
  Ki: 11 nM
Rattus norvegicus [10]
  Effect: 491.9%
  No. of shocks accepted/5 min: 36.4

## CN1C(=O)CN=C(c2ccccc2)c2cc(Cl)ccc21 [DIAZEPAM]
Rattus norvegicus [11]
  Effect: 306.5% and 685.7%
  No. of shocks accepted/5 min: 23.6 and 52.8
Rattus norvegicus [10]
  Effect: 533.8%
  No. of shocks accepted/5 min: 41.1

## Cn1c(=O)c2c(nc3n(CCCN4CCN(c5ccccc5)CC4)c(=O)ccn23)n(C)c1=O
[3]
  Ki: 4680 nM
[5]
  Ki: 25 nM

## COc1ccccc1N1CCN(CCNc2ccn3c(n2)nc2c3c(=O)n(C)c(=O)n2C)CC1
D(2) dopamine receptor
  Ki: 1330 nM
[1]
  Functional profile: Antagonist
Mus musculus
  Functional profile: Antagonist
[2]
  Ki: 58 nM
[3]
  Ki: 246 nM
[5]
  Ki: 1.1 nM

## Cn1c(=O)c2c(nc3nc(NCCN4CCN(c5ccccc5)CC4)c(Br)cn32)n(C)c1=O
D(2) dopamine receptor
  Ki: 1240 nM
[1]
  Functional profile: Antagonist
[3]
  Ki: 440 nM
[5]
  Ki: 87 nM

## Cn1c(=O)c2c(nc3nc(NCCCN4CCN(c5ccccc5)CC4)ccn32)n(C)c1=O
D(2) dopamine receptor
  Ki: 430 nM
[1]
  Functional profile: Antagonist
Mus musculus
  Functional profile: Antagonist
[2]
  Ki: 25 nM
[3]
  Ki: 72 nM
[5]
  Ki: 19 nM
[6]
  Functional profile: Antagonist
